Data published in ChEMBL document CHEMBL1629440, “Synthesis and pharmacological properties of novel hydrophilic 5-HT4 receptor antagonists” (Bioorg Med Chem, 2010).

Tests used:
[1] = target: T1, 5-hydroxytryptamine receptor 4 (Homo sapiens, UniProt Q13639); assay: Antagonistic activity at human 5HT4 receptor expressed in HEK293 cells assessed as inhibition of 5-HT stimulated ADCY activity after 20 mins; type: functional, cell-based
Outline: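 Membranes from HEK293 cells stably expressing human 5-HT4(b) at low level (400 fmol/mg). Adenylyl cyclase activity was stimulated by 1 µM 5-HT with 21 antagonist concentrations, 0.1 mM [α-32P]ATP, 4 mM MgCl2, 1 mM IBMX, GTP and ATP-regenerating system, 32 °C, 20 min. [32P]cAMP was isolated on Dowex/alumina columns. IC50 was fitted by non-linear regression and Kb calculated using 5-HT EC50.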

[2] = target: T1, 5-hydroxytryptamine receptor 4; assay: Displacement of [3H]GR113808 from human 5HT4 receptor expressed in HEK293 cells by liquid scintillation counting; type: cell-based
Outline: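 Membranes from HEK293 line stably expressing human 5-HT4(b) at high level (5000 fmol/mg). Incubated with 0.3 nM [3H]GR113808 and 21 competitor concentrations in Tris-HCl pH 7.5, EDTA, EGTA, 2 mM MgCl2, ascorbate, 0.1% BSA, 100 µM GTP, room temperature 1 h. Filtered onto PEI-soaked filters, washed, scintillation counted. Ki derived from IC50 via Ki = IC50/(1+L/Kd).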

[3] = Lipophilicity, log D of the compound in octanol buffer at pH 7.4; type: physicochemical
Outline: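 Distribution between octanol and aqueous buffer at pH 7.4. Both phases were diluted and ligand concentration in each measured by HPLC. Not determined where micelles formed.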

D(1B) dopamine receptor = D(1B) dopamine receptor (Homo sapiens, UniProt P21918); assay: Binding affinity to dopamine receptor D5
[4] = target: 5-hydroxytryptamine receptor 3A (Homo sapiens, UniProt P46098); assay: Binding affinity to 5HT3 receptor
[5] = target: Alpha-2A adrenergic receptor (Homo sapiens, UniProt P08913); assay: Binding affinity to alpha2A adrenergic receptor
[6] = target: Alpha-2B adrenergic receptor (Homo sapiens, UniProt P18089); assay: Binding affinity to alpha2B adrenergic receptor
Mu-type opioid receptor = Mu-type opioid receptor (Homo sapiens, UniProt P35372); assay: Binding affinity to opioid receptor MOR
[7] = target: 5-hydroxytryptamine receptor 1D (Homo sapiens, UniProt P28221); assay: Binding affinity to 5HT1D receptor
[8] = Binding affinity to GABA receptor BDZ-site
[9] = target: 5-hydroxytryptamine receptor 7 (Homo sapiens, UniProt P34969); assay: Binding affinity to 5HT7 receptor
[10] = target: Sodium-dependent dopamine transporter (Homo sapiens, UniProt Q01959); assay: Binding affinity to DAT
[11] = target: Muscarinic acetylcholine receptor M2 (Homo sapiens, UniProt P08172); assay: Binding affinity to muscarinic acetylcholine receptor M2
Histamine H3 receptor = Histamine H3 receptor (Homo sapiens, UniProt Q9Y5N1); assay: Binding affinity to Histamine receptor H3
[12] = target: Beta-2 adrenergic receptor (Homo sapiens, UniProt P07550); assay: Binding affinity to beta2 adrenergic receptor
[13] = target: Sodium-dependent serotonin transporter (Homo sapiens, UniProt P31645); assay: Binding affinity to SERT
[14] = target: Delta-type opioid receptor (Homo sapiens, UniProt P41143); assay: Binding affinity to opioid receptor DOR
[15] = target: Alpha-1B adrenergic receptor (Homo sapiens, UniProt P35368); assay: Binding affinity to Alpha-1B adrenergic receptor
[16] = target: 5-hydroxytryptamine receptor 2C (Homo sapiens, UniProt P28335); assay: Binding affinity to 5HT2C receptor
[17] = target: 5-hydroxytryptamine receptor 1E (Homo sapiens, UniProt P28566); assay: Binding affinity to 5HT1E receptor
[18] = target: Kappa-type opioid receptor (Homo sapiens, UniProt P41145); assay: Binding affinity to opioid receptor KOR
Histamine H2 receptor = Histamine H2 receptor (Homo sapiens, UniProt P25021); assay: Binding affinity to Histamine receptor H2
[19] = target: 5-hydroxytryptamine receptor 2B (Homo sapiens, UniProt P41595); assay: Binding affinity to 5HT2B receptor
[20] = target: 5-hydroxytryptamine receptor 2A (Homo sapiens, UniProt P28223); assay: Binding affinity to 5HT2A receptor
[21] = target: 5-hydroxytryptamine receptor 1A (Homo sapiens, UniProt P08908); assay: Binding affinity to 5HT1A receptor
[22] = target: 5-hydroxytryptamine receptor 6 (Homo sapiens, UniProt P50406); assay: Binding affinity to 5HT6 receptor
[23] = target: Alpha-1A adrenergic receptor (Homo sapiens, UniProt P35348); assay: Binding affinity to alpha1A adrenergic receptor
[24] = target: Muscarinic acetylcholine receptor M5 (Homo sapiens, UniProt P08912); assay: Binding affinity to muscarinic acetylcholine receptor M5
Histamine H1 receptor = Histamine H1 receptor (Homo sapiens, UniProt P35367); assay: Binding affinity to Histamine receptor H1
[25] = target: Muscarinic acetylcholine receptor M3 (Homo sapiens, UniProt P20309); assay: Binding affinity to muscarinic acetylcholine receptor M3
D(4) dopamine receptor = D(4) dopamine receptor (Homo sapiens, UniProt P21917); assay: Binding affinity to dopamine receptor D4
[26] = target: 5-hydroxytryptamine receptor 1B (Homo sapiens, UniProt P28222); assay: Binding affinity to 5HT1B receptor
[27] = target: Sigma non-opioid intracellular receptor 1 (Homo sapiens, UniProt Q99720); assay: Binding affinity to opioid receptor Sigma1
[28] = target: Beta-3 adrenergic receptor (Homo sapiens, UniProt P13945); assay: Binding affinity to beta3 adrenergic receptor
[29] = target: Alpha-1D adrenergic receptor (Homo sapiens, UniProt P25100); assay: Binding affinity to Alpha-1D adrenergic receptor
[30] = target: Beta-1 adrenergic receptor (Homo sapiens, UniProt P08588); assay: Binding affinity to beta1 adrenergic receptor
D(3) dopamine receptor = D(3) dopamine receptor (Homo sapiens, UniProt P35462); assay: Binding affinity to dopamine receptor D3
[31] = Binding affinity to GABA-A receptor muscimol site
[32] = target: Muscarinic acetylcholine receptor M4 (Homo sapiens, UniProt P08173); assay: Binding affinity to muscarinic acetylcholine receptor M4
[33] = target: Alpha-2C adrenergic receptor (Homo sapiens, UniProt P18825); assay: Binding affinity to Alpha-2C adrenergic receptor
D(2) dopamine receptor = D(2) dopamine receptor (Homo sapiens, UniProt P14416); assay: Binding affinity to dopamine receptor D2
[34] = target: Muscarinic acetylcholine receptor M1 (Homo sapiens, UniProt P11229); assay: Binding affinity to muscarinic acetylcholine receptor M1
Histamine H4 receptor = Histamine H4 receptor (Homo sapiens, UniProt Q9H3N8); assay: Binding affinity to Histamine receptor H4
[35] = Binding affinity to opioid receptor Sigma2
[36] = target: 5-hydroxytryptamine receptor 5A (Homo sapiens, UniProt P47898); assay: Binding affinity to 5HT5A receptor
D(1A) dopamine receptor = D(1A) dopamine receptor (Homo sapiens, UniProt P21728); assay: Binding affinity to dopamine receptor D1
[37] = Half life in bovine plasma by HPLC; type: ADME, Bos taurus; conditions: cattle
Outline: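 Ester incubated at 40 µM initial concentration in bovine plasma at 37 °C for up to 10 h. Aliquots were removed at intervals and H3PO4 added to release protein-bound drug. Parent ester and free-acid degradation product were quantified by HPLC, and half-life was calculated.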

[38] = target: T1, 5-hydroxytryptamine receptor 4; assay: Antagonistic activity at human 5HT4 receptor expressed in HEK293 cells; type: functional, cell-based

T1 sequence (Q13639 whole entry): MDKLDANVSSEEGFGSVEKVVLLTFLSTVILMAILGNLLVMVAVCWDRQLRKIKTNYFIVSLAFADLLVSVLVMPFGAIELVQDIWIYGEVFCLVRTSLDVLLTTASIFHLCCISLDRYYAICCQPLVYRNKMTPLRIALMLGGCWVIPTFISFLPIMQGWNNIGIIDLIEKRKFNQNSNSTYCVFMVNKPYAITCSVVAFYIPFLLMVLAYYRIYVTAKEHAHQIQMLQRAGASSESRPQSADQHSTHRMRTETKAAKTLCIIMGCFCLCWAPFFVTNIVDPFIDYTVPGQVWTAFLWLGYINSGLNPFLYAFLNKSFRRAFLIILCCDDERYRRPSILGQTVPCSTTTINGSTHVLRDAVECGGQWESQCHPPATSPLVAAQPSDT
Sequence of Muscarinic acetylcholine receptor M5 (P08912 whole entry): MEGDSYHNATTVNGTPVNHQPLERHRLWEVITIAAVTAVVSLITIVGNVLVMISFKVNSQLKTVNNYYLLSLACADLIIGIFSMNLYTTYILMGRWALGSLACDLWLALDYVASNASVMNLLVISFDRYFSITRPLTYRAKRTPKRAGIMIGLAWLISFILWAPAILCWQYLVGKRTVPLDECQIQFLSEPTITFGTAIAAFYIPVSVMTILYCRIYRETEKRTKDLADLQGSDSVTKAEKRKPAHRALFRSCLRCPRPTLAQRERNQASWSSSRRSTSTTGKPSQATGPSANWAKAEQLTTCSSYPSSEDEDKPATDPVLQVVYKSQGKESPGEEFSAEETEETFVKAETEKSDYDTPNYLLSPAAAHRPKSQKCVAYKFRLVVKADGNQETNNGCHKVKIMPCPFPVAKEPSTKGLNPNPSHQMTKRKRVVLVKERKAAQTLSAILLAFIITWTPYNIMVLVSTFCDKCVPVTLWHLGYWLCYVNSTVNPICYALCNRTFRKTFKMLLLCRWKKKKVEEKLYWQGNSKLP
Sequence of D(3) dopamine receptor (P35462 whole entry): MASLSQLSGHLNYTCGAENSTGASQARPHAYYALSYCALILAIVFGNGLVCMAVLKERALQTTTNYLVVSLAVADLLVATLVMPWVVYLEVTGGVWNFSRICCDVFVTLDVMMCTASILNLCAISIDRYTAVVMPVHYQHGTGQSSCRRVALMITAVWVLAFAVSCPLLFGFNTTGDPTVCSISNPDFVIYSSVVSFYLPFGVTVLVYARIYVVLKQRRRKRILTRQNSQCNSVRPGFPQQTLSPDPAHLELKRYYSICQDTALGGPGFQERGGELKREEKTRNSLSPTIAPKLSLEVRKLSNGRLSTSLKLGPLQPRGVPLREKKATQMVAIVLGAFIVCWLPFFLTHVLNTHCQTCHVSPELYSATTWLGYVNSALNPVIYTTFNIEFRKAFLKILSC
Sequence of Beta-2 adrenergic receptor (P07550 whole entry): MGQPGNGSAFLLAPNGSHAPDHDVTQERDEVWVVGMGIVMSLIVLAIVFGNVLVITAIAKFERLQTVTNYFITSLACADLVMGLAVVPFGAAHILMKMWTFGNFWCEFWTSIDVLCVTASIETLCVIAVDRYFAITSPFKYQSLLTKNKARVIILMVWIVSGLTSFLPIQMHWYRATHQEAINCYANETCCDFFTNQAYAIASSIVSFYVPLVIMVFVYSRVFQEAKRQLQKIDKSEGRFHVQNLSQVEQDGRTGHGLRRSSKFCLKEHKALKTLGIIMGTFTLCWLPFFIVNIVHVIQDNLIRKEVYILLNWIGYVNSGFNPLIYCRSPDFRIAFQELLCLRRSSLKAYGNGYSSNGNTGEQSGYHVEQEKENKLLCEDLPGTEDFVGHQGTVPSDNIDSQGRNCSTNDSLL
Sequence of D(1B) dopamine receptor (P21918 whole entry): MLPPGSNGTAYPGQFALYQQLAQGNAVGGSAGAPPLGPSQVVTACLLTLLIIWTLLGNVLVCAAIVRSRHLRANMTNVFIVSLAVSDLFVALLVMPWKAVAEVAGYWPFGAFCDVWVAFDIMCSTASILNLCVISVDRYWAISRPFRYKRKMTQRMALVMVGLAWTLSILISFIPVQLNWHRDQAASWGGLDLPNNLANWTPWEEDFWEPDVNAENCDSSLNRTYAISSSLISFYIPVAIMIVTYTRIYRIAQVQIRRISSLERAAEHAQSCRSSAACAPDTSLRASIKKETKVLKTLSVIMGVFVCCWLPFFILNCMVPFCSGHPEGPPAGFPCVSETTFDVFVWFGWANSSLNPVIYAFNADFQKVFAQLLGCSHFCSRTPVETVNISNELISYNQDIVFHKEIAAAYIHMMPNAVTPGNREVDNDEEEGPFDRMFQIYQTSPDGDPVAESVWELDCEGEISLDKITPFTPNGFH
Sequence of 5-hydroxytryptamine receptor 2C (P28335 whole entry): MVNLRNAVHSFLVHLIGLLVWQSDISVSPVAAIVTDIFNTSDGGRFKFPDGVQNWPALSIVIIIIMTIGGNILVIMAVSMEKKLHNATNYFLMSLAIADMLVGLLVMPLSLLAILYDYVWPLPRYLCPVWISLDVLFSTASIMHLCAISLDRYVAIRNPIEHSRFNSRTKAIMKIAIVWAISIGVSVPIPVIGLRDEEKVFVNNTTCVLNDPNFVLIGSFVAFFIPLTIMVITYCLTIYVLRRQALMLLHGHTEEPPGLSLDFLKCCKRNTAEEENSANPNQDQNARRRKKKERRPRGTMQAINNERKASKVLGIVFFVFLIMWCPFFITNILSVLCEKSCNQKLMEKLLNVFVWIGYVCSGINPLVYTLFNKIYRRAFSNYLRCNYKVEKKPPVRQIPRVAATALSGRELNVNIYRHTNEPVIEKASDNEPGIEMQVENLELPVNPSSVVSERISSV
Sequence of Mu-type opioid receptor (P35372 whole entry): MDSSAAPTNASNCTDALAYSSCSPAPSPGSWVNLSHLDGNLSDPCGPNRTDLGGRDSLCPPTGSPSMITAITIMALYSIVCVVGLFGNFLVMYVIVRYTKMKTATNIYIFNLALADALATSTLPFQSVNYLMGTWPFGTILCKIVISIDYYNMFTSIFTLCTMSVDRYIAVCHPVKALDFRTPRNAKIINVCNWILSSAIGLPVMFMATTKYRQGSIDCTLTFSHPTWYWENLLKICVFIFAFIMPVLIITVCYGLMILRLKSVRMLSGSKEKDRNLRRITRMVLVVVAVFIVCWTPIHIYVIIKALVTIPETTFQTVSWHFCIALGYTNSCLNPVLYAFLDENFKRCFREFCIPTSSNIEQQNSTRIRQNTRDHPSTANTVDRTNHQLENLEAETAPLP
Sequence of 5-hydroxytryptamine receptor 2A (P28223 whole entry): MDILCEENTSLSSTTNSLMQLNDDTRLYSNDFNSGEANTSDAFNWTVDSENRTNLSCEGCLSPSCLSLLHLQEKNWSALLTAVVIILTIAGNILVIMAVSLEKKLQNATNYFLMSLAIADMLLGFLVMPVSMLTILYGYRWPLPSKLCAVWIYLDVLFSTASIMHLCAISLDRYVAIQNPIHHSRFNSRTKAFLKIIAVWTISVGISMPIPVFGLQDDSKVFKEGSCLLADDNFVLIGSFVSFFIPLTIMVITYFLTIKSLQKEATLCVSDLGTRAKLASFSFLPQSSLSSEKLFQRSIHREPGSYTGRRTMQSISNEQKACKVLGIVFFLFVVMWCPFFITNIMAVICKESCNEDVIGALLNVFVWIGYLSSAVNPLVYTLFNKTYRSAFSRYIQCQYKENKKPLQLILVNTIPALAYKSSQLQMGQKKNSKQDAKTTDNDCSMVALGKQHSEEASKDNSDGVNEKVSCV
Sequence of 5-hydroxytryptamine receptor 1E (P28566 whole entry): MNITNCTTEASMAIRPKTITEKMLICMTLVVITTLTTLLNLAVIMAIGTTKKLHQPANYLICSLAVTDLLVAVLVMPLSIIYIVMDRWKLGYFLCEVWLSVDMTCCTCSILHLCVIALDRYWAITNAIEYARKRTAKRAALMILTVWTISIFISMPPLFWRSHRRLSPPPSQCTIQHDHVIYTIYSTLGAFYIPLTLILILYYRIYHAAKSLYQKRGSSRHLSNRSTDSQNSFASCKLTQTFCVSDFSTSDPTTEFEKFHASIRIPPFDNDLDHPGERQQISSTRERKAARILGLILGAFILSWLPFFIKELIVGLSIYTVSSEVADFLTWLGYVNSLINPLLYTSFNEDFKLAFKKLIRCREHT
Sequence of 5-hydroxytryptamine receptor 1A (P08908 whole entry): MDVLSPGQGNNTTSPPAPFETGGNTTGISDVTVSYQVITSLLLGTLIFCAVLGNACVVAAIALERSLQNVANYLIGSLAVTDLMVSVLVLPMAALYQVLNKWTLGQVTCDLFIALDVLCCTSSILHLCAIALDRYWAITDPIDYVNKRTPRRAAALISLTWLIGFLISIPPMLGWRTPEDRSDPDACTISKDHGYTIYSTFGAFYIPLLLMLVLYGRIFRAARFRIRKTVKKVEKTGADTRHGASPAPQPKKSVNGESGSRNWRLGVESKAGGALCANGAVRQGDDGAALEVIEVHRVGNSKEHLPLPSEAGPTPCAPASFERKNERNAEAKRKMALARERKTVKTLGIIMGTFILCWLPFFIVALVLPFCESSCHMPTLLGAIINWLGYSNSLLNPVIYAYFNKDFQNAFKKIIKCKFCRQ
Sequence of Sigma non-opioid intracellular receptor 1 (Q99720 whole entry): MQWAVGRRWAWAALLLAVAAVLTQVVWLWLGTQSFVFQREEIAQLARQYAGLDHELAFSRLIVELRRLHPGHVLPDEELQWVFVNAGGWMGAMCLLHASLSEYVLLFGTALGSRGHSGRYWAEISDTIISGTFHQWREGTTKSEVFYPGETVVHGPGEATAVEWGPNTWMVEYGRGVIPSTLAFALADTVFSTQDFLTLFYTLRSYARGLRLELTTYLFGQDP
Sequence of 5-hydroxytryptamine receptor 1D (P28221 whole entry): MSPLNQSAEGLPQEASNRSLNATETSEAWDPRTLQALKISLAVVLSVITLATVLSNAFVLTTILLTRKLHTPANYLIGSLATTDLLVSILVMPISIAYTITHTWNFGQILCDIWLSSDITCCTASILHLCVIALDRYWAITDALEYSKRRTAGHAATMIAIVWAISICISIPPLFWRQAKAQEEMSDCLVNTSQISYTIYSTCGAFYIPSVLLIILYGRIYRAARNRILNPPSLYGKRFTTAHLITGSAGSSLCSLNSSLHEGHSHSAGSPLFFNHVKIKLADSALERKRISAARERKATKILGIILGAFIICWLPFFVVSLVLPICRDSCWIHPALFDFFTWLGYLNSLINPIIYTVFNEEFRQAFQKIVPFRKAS

O=C(O)c1ccc(CN2CCC(CNC(=O)c3c4n(c5ccccc35)CCCO4)CC2)cc1 gave a pKb [1] of 7.25 and a Ki [2] of 5.01 nM.

Compound COC(=O)CCCCCCCCCCCN1CCC(CNC(=O)c2c3n(c4ccccc24)CCCO3)CC1 has a pKb [1] of 9.89 and a Ki [2] of 0.339 nM.

O=C(CCCCCN1CCC(CNC(=O)c2c3n(c4ccccc24)CCCO3)CC1)OCc1ccccc1 gave a pKb [1] of 10.2 and a Ki [2] of 0.141 nM.

Compound O=C(O)CCCCN1CCC(CNC(=O)c2c3n(c4ccccc24)CCCO3)CC1 has a pKb [1] of 8.1, a Ki [2] of 2.04 nM and a logD [3] of -1.3.

In the case of COC(=O)CCCCCN1CCC(CNC(=O)c2c3n(c4ccccc24)CCCO3)CC1, the Ki (D(1B) dopamine receptor) is reported as > 10 µM, the Ki [4] is reported as 2.51 µM and the Ki [5] is reported as > 10 µM. For the same compound, the Ki [6] was 1.26 µM, the Ki (Mu-type opioid receptor) was > 10 µM and the Ki [7] was 3.16 µM. For the same compound, the pKi [8] was < 5, the Ki [9] was > 10 µM and the Ki [10] was > 10 µM. For the same compound, the Ki [11] was 2.51 µM, the Ki (Histamine H3 receptor) was > 10 µM and the Ki [12] was > 10 µM. The Ki [13] was > 10 µM, the Ki [14] was > 10 µM and the Ki [15] was > 10 µM. For the same compound, the Ki [16] was > 10 µM, the Ki [17] was > 10 µM and the Ki [18] was > 10 µM. The Ki (Histamine H2 receptor) was 3.16 µM, the Ki [19] was 0.316 µM and the Ki [20] was 6.31 µM. For the same compound, the Ki [21] was > 10 µM, the Ki [22] was > 10 µM and the Ki [23] was > 10 µM. The pKb [1] was 9.13, the Ki [2] was 0.107 nM and the Ki [24] was > 10 µM. The Ki (Histamine H1 receptor) was 1.26 µM, the Ki [25] was > 10 µM and the Ki (D(4) dopamine receptor) was > 10 µM. For the same compound, the Ki [26] was > 10 µM, the Ki [27] was 0.398 µM and the Ki [28] was > 10 µM. For the same compound, the Ki [29] was > 10 µM, the Ki [30] was > 10 µM and the Ki (D(3) dopamine receptor) was > 10 µM. For the same compound, the logD [3] was 2.2, the pKi [31] was < 5 and the Ki [32] was > 10 µM. The Ki [33] was > 10 µM, the Ki (D(2) dopamine receptor) was > 10 µM and the Ki [34] was > 10 µM. For the same compound, the Ki (Histamine H4 receptor) was > 10 µM, the pKi [35] was < 5 and the Ki [36] was > 10 µM. The Ki (D(1A) dopamine receptor) was > 10 µM.

Compound O=C(CCCN1CCC(CNC(=O)c2c3n(c4ccccc24)CCCO3)CC1)OCc1ccccc1 has a pKb [1] of 9.85, a Ki [2] of 0.0427 nM and a half-life [37] of 20 min.

Work on CC(C)(C)C(=O)OCOC(=O)c1ccc(CN2CCC(CNC(=O)c3c4n(c5ccccc35)CCCO4)CC2)cc1 yielded a pKb [1] of 9.07, a Ki [2] of 0.339 nM and a logD [3] of 2.3.

Cn1cc(C(=O)OCC2CCN(CCNS(C)(=O)=O)CC2)c2ccccc21 showed a Ki [38] of 0.0741 nM and a pKb [1] of 9.24.

For CCOP(=O)(CCN1CCC(CNC(=O)c2c3n(c4ccccc24)CCCO3)CC1)OCC, the pKb [1] was 8.64 and the Ki [2] was 1.26 nM.

CC(C)(C)OC(=O)CN1CCC(CNC(=O)c2c3n(c4ccccc24)CCCO3)CC1 showed a pKb [1] of 9.01 and a Ki [2] of 0.759 nM.

Work on CC(C)(C)OC(=O)CCCCCN1CCC(CNC(=O)c2c3n(c4ccccc24)CCCO3)CC1 yielded a pKb [1] of 9.89 and a Ki [2] of 0.0537 nM.

With CCOC(=O)CCCN1CCC(CNC(=O)c2c3n(c4ccccc24)CCCO3)CC1 the pKb [1] was 9.43, the Ki [2] was 0.102 nM and the half-life [37] was 30 min.
